Compound activity: PubChem BioAssay, several laboratories
Shown are actives, neighbours in structure and some others; about 4.9% of the full set was active somewhere.
HSF-1 act: increases HSF-1 driven luciferase reporter signal | NIH3T3-HGL HSF-1 luciferase reporter, MG132, 8 h; 100% = twice DMSO control signal | 300,000 tested, 1.7% active | AID 504408 | activation, % at 9 µM;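 active = mean replicate activation of at least 50% with a set share of replicates each reaching 50%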;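 note: 0% = median of the neutral control wells and 100% = twice that signal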
CHT PAM: allosterically activates the human high affinity choline transporter | Q9GZV3 | CHT-expressing cells, membrane potential dye, choline EC20; stronger effect = higher value; LV-AA mutant CHT in HEK293 cells | B-score at 10 µM | 310,000 tested, 0.49% active;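 active = initial fluorescence not abnormally high and integrated response B-score, plate-corrected, over 3 SD above library mean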
Target sequence (Q9GZV3 whole entry, looked up): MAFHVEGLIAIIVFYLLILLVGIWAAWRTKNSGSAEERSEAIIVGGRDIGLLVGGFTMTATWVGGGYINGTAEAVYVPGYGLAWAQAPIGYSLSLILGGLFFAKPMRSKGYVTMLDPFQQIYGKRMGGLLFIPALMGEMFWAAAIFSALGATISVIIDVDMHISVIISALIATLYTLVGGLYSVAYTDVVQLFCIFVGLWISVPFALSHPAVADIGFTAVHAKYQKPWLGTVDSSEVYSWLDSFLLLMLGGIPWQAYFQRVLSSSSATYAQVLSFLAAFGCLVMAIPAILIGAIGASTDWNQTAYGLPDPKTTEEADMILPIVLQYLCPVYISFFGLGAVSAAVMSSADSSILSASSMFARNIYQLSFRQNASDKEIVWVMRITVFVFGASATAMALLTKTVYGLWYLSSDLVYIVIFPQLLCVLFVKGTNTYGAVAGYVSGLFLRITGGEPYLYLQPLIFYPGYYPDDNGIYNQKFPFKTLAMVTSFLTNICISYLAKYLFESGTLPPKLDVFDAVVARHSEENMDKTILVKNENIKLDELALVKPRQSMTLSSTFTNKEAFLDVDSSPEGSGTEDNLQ
PHOSPHO1 block: inhibitors of human PHOSPHO1 phosphatase; Q8TCT1; recombinant PHOSPHO1, absorbance phosphatase assay; inhibition, % at 13.3 µM; 290,000 tested, 1.1% active; in the data active = inhibition above about 60%
HSF1 inhib: HSF1 inhibition. NIH3T3-HGL HSE-luciferase, MG132-induced, luminescence 8 h; stronger effect = lower value. activity change, negative = inhibition, % at 7.5 µM (by protocol). 300,000 tested, 0.77% active. AID 2098;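 active = more than half of replicate wells show activity change below -50%, luminescence cut by over half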;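 note: luciferase reports HSF-1 transcriptional activity via heat shock element; 0% = median of DMSO wells and -100% = zero luminescence signal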
Lipid droplet: modulators of hepatic lipid droplet formation; AML12 mouse hepatocytes, oleate lipid droplets, BODIPY imaging; inhibition, % at 6.5 µM; 240,000 tested, 0.4% active; AID 1656;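 active = lipid droplet intensity inhibited by at least 50%, with more than 500 cells counted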
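Technique: fluorescence imaging, 20x objective, two fields per well / Assay system: AML12 hepatocytes (mouse) / Measure: % inhibition of lipid droplet signal / Doses: 6.5 µM single-point dosing / Incubation: overnight exposure / Reagent: 100 µM oleic acid challenge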
CHT inh: inhibitors of human choline transporter CHT | Q9GZV3 | B-score at 10 µM | 310,000 tested, 0.86% active | CHT-expressing cells, membrane potential dye, choline response; stronger effect = lower value;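 active = B-score over 3 SD under the library average, and starting fluorescence ratio not unusually high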;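 note: choline stimulus applied at its EC90 after an EC20 pre-addition; B-score computed on integrated fluorescence ratio after choline addition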
The depositor's hits bear a star; i = inactive; . = no result shown.

SMILES | HSF-1 act | CHT PAM | PHOSPHO1 block | HSF1 inhib | Lipid droplet | CHT inh
C=CCn1c(SCC(=O)c2cc(C)n(Cc3cccs3)c2C)nnc1-c1ccncc1 | -4 | i | -57 | -2 | 1 | i
CCOc1ccc(-c2ccc(C=O)o2)c([N+](=O)[O-])c1 | 109* | i | -6 | 84 | 5 | i
O=C(CN1C(=O)c2ccccc2S1(=O)=O)Nc1ccccc1 | -74 | i | 30 | -65* | . | i
O=C1CC(c2ccco2)=Nc2ccccc2N1 | 17 | i | -5 | 4 | 6 | i
O=S(=O)(NNC(=S)Nc1ccc(S(=O)(=O)Nc2ncccn2)cc1)c1ccc(Br)cc1 | 8 | i | 15 | -3 | -2 | i
CC1(C)Cc2ccccc2-c2nc3ccccc3c(=O)n21 | -5 | i | 5 | -3 | . | i
O=C(NC(NCc1ccccn1)(C(F)(F)F)C(F)(F)F)c1ccco1 | 3 | i | 12 | -2 | . | i
O=c1oc(-c2ccccc2)nc2sc3c(c12)CCCC3 | 69* | i | 4 | 51 | 18 | i
O=C(NCCCN1CCC(Cc2ccccc2)CC1)C1CCC(=O)N1C1CCCC1 (stereo not given) | 2 | i | 24 | 1 | . | i
CCC(=O)Nc1ccc(C(=O)Cn2ncc(Cl)c(Cl)c2=O)cc1 | 57* | i | 42 | 42 | -3 | i
Cc1cc(C)n(-c2cccc(F)n2)n1 | 4 | i | 32 | 2 | 2 | i
Cc1cc2[nH]c(=O)c3ccccc3n2n1 | 54* | i | 22 | 29 | . | i
COC(=O)C1=C(C)NC2=C(C(=O)CCC2)C1c1cn(Cc2ccc(Br)cc2)nc1-c1ccccc1 (stereo not given) | 24 | i | -7 | 6 | . | i
O=C(C[n+]1cccc(CNC(=O)c2ccc(OC(F)F)cc2)c1)c1ccccc1 | 6 | i | 61* | 0 | -1 | i
COc1ccccc1C(=O)NC(=O)COC(=O)CNC(=O)c1ccc(Cl)c([N+](=O)[O-])c1 | 15 | i | . | 1 | . | i
COc1ccc(NCCC#N)cc1 | -28 | i | 29 | -7 | 11 | i
Cc1nc(NC(=O)CSc2nc(N)cc(N)n2)sc1C | 41 | i | 24 | 18 | 9 | i
O=C(CCC1CCCN(C(=O)c2ccc3[nH]ccc3c2)C1)N1CCN(c2ccccn2)CC1 (stereo not given) | 1 | i | 64* | 0 | -14 | i
CC1C(=O)C(C)C(c2ccco2)NC1c1ccco1 (stereo not given) | -71 | i | -8 | -64* | -11 | i
O=C(NCc1nnc(SCC(=O)N2CCN(c3ccccc3)CC2)o1)c1c(F)cccc1F | 9 | i | 19 | -3 | -2 | i
COc1ccc(/C=N/N2C(=O)CSC2=S)cc1 | -7 | i | 50 | 8 | 9 | i
CCn1c(SCC(=O)Nc2cc(C)on2)nnc1-c1cccc(C)c1 | -8 | i | 40 | -3 | 2 | i
COc1ccc(C(=O)COC(=O)CCN2C(=O)C3C4CC(C(Br)C4Br)C3C2=O)cc1 (stereo not given) | -71 | i | 4 | -62* | . | i
COc1ccc(Cl)cc1S(=O)(=O)N1CCC(C(=O)NCCc2ccccc2)CC1 | -84 | i | 29 | -79* | -5 | i
Cc1ccc(NC(=O)COc2ccccc2C=O)cc1Cl | 80* | i | 20 | 44 | 7 | i
CSc1sc(C(=O)Nc2ccc(F)cc2F)c2c1C=CCC2 | 72* | i | -21 | 45 | -1 | i
O=C(c1cnccn1)N(Cc1ccco1)C1(C(=O)NC2CCCCC2)CCCCC1 | 28 | i | 2 | -6 | -12 | i
OC1CCN(Cc2cccc(Oc3ccccc3)c2)CC1 | -62 | i | -5 | -51* | . | i
O=C(Nc1cccc(S(=O)(=O)N2CCOCC2)c1)c1ccccn1 | -77 | i | -6 | -70* | 16 | i
